The source made the active and inactive calls. The calls are words filed in the database; no cut-off is given here.
Experiments:
[1] = tested on: HUVEC; assay: Antiinvasive activity in VEGF-stimulated HUVEC assessed as cellular migration after 24 hrs by fluorescence assay relative to control; type: functional, Homo sapiens; parameters: concentration or dose not given beside the values
[2] = tested on: HUVEC; assay: Cytotoxicity against HUVEC by MTT assay; type: cell-based; details: Homo sapiens
How it was run: (§1)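 Overall cytotoxicity measured by MTT proliferation assay, compounds tested at concentrations up to 50 μM.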

[3] = Cytotoxicity against human CL1-5 cells by MTT assay; type: cell-based; how it was run: as §1
[4] = Antiinvasive activity in human CL1-5 cells assessed as cellular migration after 24 hrs by fluorescence assay relative to control; type: functional; parameters: concentration or dose not given beside the values
[5] = biological target: T1, Cathepsin S (Homo sapiens, UniProt P25774); assay: Inhibition of human recombinant cathepsin S expressed in Escherichia coli BL21 (DE3) after 10 mins by fluorescence assay
Target sequence in this assay (P25774 whole entry): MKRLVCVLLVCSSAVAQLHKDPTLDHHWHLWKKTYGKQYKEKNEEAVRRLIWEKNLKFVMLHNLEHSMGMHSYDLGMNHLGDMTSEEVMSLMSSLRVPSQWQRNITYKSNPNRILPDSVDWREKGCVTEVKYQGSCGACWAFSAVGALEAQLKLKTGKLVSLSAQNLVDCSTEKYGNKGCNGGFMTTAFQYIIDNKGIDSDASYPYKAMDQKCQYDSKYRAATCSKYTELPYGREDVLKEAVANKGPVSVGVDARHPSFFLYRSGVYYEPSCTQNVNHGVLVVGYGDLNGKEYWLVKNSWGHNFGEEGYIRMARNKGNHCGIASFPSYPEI

[6] = biological target: Cathepsin B (Homo sapiens) (UniProt P07858); assay: Inhibition of cathepsin B assessed as proteolytic activity at 40 nM by fluorimetric assay; parameters: Activity: scale not given: the % may be the effect or the level left
[7] = biological target: Procathepsin L (Homo sapiens) (UniProt P07711); assay: Inhibition of cathepsin L assessed as proteolytic activity at 40 nM by fluorimetric assay; parameters: Activity: scale not given: the % may be the effect or the level left
Procathepsin L (Homo sapiens), sequence (P07711 114-333 limits assumed): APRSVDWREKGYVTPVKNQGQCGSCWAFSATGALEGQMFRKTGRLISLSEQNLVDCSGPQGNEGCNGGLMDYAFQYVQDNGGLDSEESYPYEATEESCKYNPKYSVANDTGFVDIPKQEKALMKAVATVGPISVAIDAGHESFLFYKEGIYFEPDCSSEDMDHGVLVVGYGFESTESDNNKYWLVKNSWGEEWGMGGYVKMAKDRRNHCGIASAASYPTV

[8] = biological target: T1, Cathepsin S; assay: Competitive inhibition of human recombinant cathepsin S expressed in Escherichia coli BL21 (DE3) after 15 mins by Lineweaver-Burke plot analysis
Target sequence in this assay (P25774 115-331 limits assumed): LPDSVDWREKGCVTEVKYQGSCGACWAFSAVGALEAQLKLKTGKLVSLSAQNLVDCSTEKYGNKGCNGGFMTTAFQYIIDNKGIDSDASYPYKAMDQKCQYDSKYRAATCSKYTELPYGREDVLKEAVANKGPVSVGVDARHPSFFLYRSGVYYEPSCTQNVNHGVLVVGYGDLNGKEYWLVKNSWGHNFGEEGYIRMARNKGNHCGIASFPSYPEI

[9] = biological target: T1, Cathepsin S; assay: Inhibition of cathepsin S-mediated cleavage of fibronectin by cell-based ECM degradation assay
Target sequence in this assay (P25774 115-331 limits assumed): as above

[10] = Cytotoxicity against human CL1-5 cells assessed as maximal tolerated dose by MTT assay; type: cell-based; details: read-out: MTD
How it was run: (§2)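 MTT proliferation read-out for overall cytotoxicity of the α-ketoamides. Compounds were tested at concentrations up to 50 μM. Both cell types express high levels of Cat S.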

[11] = tested on: HUVEC; assay: Antiangiogenic activity in VEGF-stimulated HUVEC assessed as capillary tube formation after 16 hrs by photographic analysis; type: functional, Homo sapiens
How it was run: (§3)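 HUVEC plated on Matrigel-coated wells, treated with α-ketoamide in presence of VEGF (20 ng/mL); after 16 h incubation cultures photographed and capillary tubes (branch points) counted under microscope at 100× magnification. Tube formation expressed relative to DMSO control; mean ± SD from three separate experiments.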

[12] = Antiinvasive activity in human CL1-5 cells after 24 hrs by fluorescence assay; type: functional
How it was run: (§4)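 CL1-5 lung adenocarcinoma cells (2 × 10⁵ per well) treated with compound; control wells received DMSO (10 μL) in medium (2 mL). Cell traversal/invasion expressed as percent of DMSO control (set 100%); mean ± SD from hexaplicate experiments.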

[13] = Cytotoxicity against HUVEC assessed as maximal tolerated dose by MTT assay; type: cell-based; details: human, read-out: MTD; how it was run: as §2
[14] = tested on: HUVEC; assay: Antiangiogenic activity in VEGF-stimulated HUVEC assessed as inhibition of capillary tube formation after 16 hrs by photographic analysis; type: functional, Homo sapiens; parameters: scale not given: the % may be the effect or the level left; how it was run: as §3
[15] = Antiinvasive activity in human CL1-5 cells assessed as cellular invasion after 24 hrs by fluorescence assay; type: functional; how it was run: as §4

Row | SMILES | IC50 [5] [nM] | Activity [1] [%] | IC50 [2] [nM] | IC50 [3] [nM] | Activity [4] [%] | other results
1 | CCOC(=O)CNC(=O)C(=O)C(COCc1ccccc1)NC(=O)[C@H](CC1CCCCC1)NC(=O)c1ccc(C(=O)OC)c(NC(=O)OC(C)(C)C)c1 (some centres undefined) | 49.2 | 82 | 47000 | 36000 | 51 | Activity [6]: 89%; Activity [7]: 8.7%
2 | CCOC(=O)CNC(=O)C(=O)C(COCc1ccccc1)NC(=O)[C@H](CC1CCCCC1)NC(=O)c1cc(Cl)ccc1[N+](=O)[O-] (some centres undefined) | 8 | 68 | > 50000 | > 50000 | 76 | –
3 | CCOC(=O)CNC(=O)C(=O)[C@H](COCc1ccccc1)NC(=O)[C@H](CC1CCCCC1)NC(=O)c1cc(F)ccc1F | 11.5 | 34 | – | – | 48 | –
4 | CCOC(=O)CNC(=O)C(=O)C(COCc1ccccc1)NC(=O)[C@H](CC1CCCCC1)NC(=O)c1cc(Cl)cc([N+](=O)[O-])c1 (some centres undefined) | 22.8 | 73 | > 50000 | > 50000 | 80 | –
5 | N#C[C@H](COCc1ccccc1)NC(=O)[C@H](CC1CCCCC1)NC(=O)N1CCOCC1 | – | 83 | > 50000 | > 50000 | 67 | Activity [6]: 104%; Activity [7]: 44.8%
6 | CC(C)C[C@H](NC(=O)[C@H]1O[C@@H]1C(=O)O)C(=O)NCCCCN=C(N)N | – | – | – | – | – | inhibition [6]: 75%; inhibition [7]: -1.3%
7 | CCOC(=O)CNC(=O)C(=O)C(COCc1ccccc1)NC(=O)[C@H](CC1CCCCC1)NC(=O)Cc1cccs1 (some centres undefined) | 7.2 | 59 | 39000 | > 50000 | 67 | –
8 | CCOC(=O)CNC(=O)C(=O)C(COCc1ccccc1)NC(=O)[C@H](CC1CCCCC1)NC(=O)c1cc(Br)ccc1NC(=O)OC(C)(C)C (some centres undefined) | 23.8 | 86 | – | – | 76 | –
9 | CCOC(=O)CNC(=O)C(=O)C(COCc1ccccc1)NC(=O)[C@H](CC1CCCCC1)NC(=O)c1ccc([N+](=O)[O-])s1 (some centres undefined) | 10.3 | 56 | 48000 | > 50000 | 64 | –
10 | CCOC(=O)CNC(=O)C(=O)[C@H](COCc1ccccc1)NC(=O)[C@H](CC1CCCCC1)NC(=O)C(=O)c1cccs1 | 6.6 | 57 | 36000 | > 50000 | 56 | inhibition [9]: Dose-dependent effect; MNTC [10]: 10 µM; Activity [11]: 64%; Activity [12]: 82%; MNTC [13]: 10 µM; Activity [14]: 36%; Activity [15]: 18%
11 | CCCCCC1OC(=O)C(C(=O)N[C@@H](CC2CCCCC2)C(=O)NC(COCc2ccccc2)C(=O)C(=O)NCC(=O)OC)=CC1C (some centres undefined) | 42.3 | 99 | – | – | 119 | –
12 | CCOC(=O)CNC(=O)C(=O)C(COCc1ccccc1)NC(=O)[C@H](CC1CCCCC1)NC(=O)CC(c1ccccc1)(c1ccccc1)c1ccccc1 (some centres undefined) | > 100 | – | – | > 50000 | – | –
13 | CCOC(=O)CNC(=O)C(=O)[C@H](COCc1ccccc1)NC(=O)[C@H](CC(C)C)NC(=O)c1cccc2c1C(=O)c1ccccc1-2 | 8.8 | 55 | 30000 | 23000 | 50 | inhibition [9]: Dose-dependent effect; MNTC [10]: 10 µM; Activity [11]: 88%; Activity [12]: 68%; MNTC [13]: 10 µM; Activity [14]: 32%; Activity [15]: 32%
14 | CCOC(=O)CNC(=O)C(=O)C(COCc1ccccc1)NC(=O)[C@H](CC1CCCCC1)NC(=O)c1ccc(Cl)c(NC(=O)OC(C)(C)C)c1 (some centres undefined) | 15.7 | 48 | 48000 | 42000 | 50 | –
15 | CCOC(=O)CNC(=O)C(=O)C(COCc1ccccc1)NC(=O)[C@H](CC1CCCCC1)NC(=O)CCC(=O)c1ccc2ccc3cccc4ccc1c2c34 (some centres undefined) | > 100 | – | – | – | – | –

Now from value to compound, other results behind:

Row | IC50 [5] [nM] | SMILES | Activity [1] [%] | IC50 [2] [nM] | IC50 [3] [nM] | Activity [4] [%] | other results
16 | 3.4 | CCOC(=O)CNC(=O)C(=O)C(COCc1ccccc1)NC(=O)[C@H](CC1CCCCC1)NC(=O)C1(C)CC1 (some centres undefined) | 95 | 35000 | > 50000 | 101 | –
17 | 6.2 | CCOC(=O)CNC(=O)C(=O)[C@H](COCc1ccccc1)NC(=O)[C@H](CC1CCCCC1)NC(=O)c1cc(Br)ccc1N | 69 | – | – | 52 | –
18 | 5.9 | CCOC(=O)CNC(=O)C(=O)C(COCc1ccccc1)NC(=O)[C@H](CC1CCCCC1)NC(=O)c1cccc(F)c1F (some centres undefined) | 107 | – | – | 115 | –
19 | 6.2 | CCOC(=O)CNC(=O)C(=O)C(COCc1ccccc1)NC(=O)[C@H](CC1CCCCC1)NC(=O)c1ccc(C)cc1 (some centres undefined) | 55 | – | – | 55 | –
20 | 3.8 | CCOC(=O)CNC(=O)C(=O)C(COCc1ccccc1)NC(=O)[C@H](CC1CCCCC1)NC(=O)/C=C/c1cc(OC)ccc1OC (some centres undefined) | 59 | – | > 50000 | 81 | –
21 | 2.1 | CCOC(=O)CNC(=O)C(=O)C(COCc1ccccc1)NC(=O)[C@H](CC1CCCCC1)NC(=O)c1ccc(Cl)c(N)c1 (some centres undefined) | 46 | > 50000 | > 50000 | 68 | –
22 | 4.4 | CCOC(=O)CNC(=O)C(=O)C(COCc1ccccc1)NC(=O)[C@H](CC1CCCCC1)NC(=O)N1CCOCC1 (some centres undefined) | 87 | > 50000 | > 50000 | 51 | inhibition [8]: Active; Activity [6]: 102%; Activity [7]: 3.2%
23 | 3.6 | CCOC(=O)CNC(=O)C(=O)C(COCc1ccccc1)NC(=O)[C@H](CC1CCCCC1)NC(=O)c1cc(SC)ccc1Cl (some centres undefined) | – | > 50000 | 32000 | 65 | Activity [6]: 92%; Activity [7]: 17.4%
24 | 5.8 | CCOC(=O)CNC(=O)C(=O)C(COCc1ccccc1)NC(=O)[C@H](CC1CCCCC1)NC(=O)c1ccc(C(=O)OC)c(N)c1 (some centres undefined) | 49 | > 50000 | > 50000 | 53 | inhibition [9]: Dose-dependent effect; Activity [11]: 43%; Activity [12]: 67%; Activity [14]: 57%; Activity [6]: 84%; Activity [7]: 8%; Activity [15]: 33%
25 | 7.1 | CCOC(=O)CNC(=O)C(=O)C(COCc1ccccc1)NC(=O)[C@H](CC1CCCCC1)NC(=O)c1cc2ccccc2n1C (some centres undefined) | 55 | – | – | 69 | –
26 | 1.9 | CCOC(=O)CNC(=O)C(=O)C(COCc1ccccc1)NC(=O)[C@H](CC1CCCCC1)NC(=O)c1cccc([N+](=O)[O-])c1 (some centres undefined) | 39 | > 50000 | > 50000 | 67 | Activity [6]: 97%; Activity [7]: 2.9%
27 | 4.3 | CCOC(=O)CNC(=O)C(=O)C(COCc1ccccc1)NC(=O)[C@H](CC1CCCCC1)NC(=O)C1=CC(=O)CC(C)(C)O1 (some centres undefined) | 89 | 37000 | > 50000 | 98 | –
28 | 5.7 | CCOC(=O)CNC(=O)C(=O)C(COCc1ccccc1)NC(=O)[C@H](CC1CCCCC1)NC(=O)Cc1cccc2ccccc12 (some centres undefined) | 54 | – | – | 41 | –
29 | 2.3 | CCOC(=O)CNC(=O)C(=O)C(COCc1ccccc1)NC(=O)[C@H](CC1CCCCC1)NC(=O)c1ccc(Br)o1 (some centres undefined) | 76 | – | – | 80 | –
30 | 2 | CCOC(=O)CNC(=O)C(=O)C(COCc1ccccc1)NC(=O)[C@H](CC1CCCCC1)NC(=O)c1ccc(OC(C)=O)cc1 (some centres undefined) | 27 | > 50000 | > 50000 | 69 | Activity [6]: 91%; Activity [7]: 0.4%
31 | 5.6 | CCOC(=O)CNC(=O)C(=O)C(COCc1ccccc1)NC(=O)[C@H](CC1CCCCC1)NC(=O)c1cccc(C)c1[N+](=O)[O-] (some centres undefined) | 83 | – | – | 79 | –
32 | 3.1 | CCOC(=O)CNC(=O)C(=O)C(COCc1ccccc1)NC(=O)[C@H](CC1CCCCC1)NC(=O)c1cc(OC)ccc1[N+](=O)[O-] (some centres undefined) | 98 | 39000 | > 50000 | 95 | –
33 | 6.1 | CCOC(=O)CNC(=O)C(=O)C(COCc1ccccc1)NC(=O)[C@H](CC1CCCCC1)NC(=O)c1cncc(C)n1 (some centres undefined) | 62 | – | – | 60 | –

From ChEMBL document CHEMBL1155553, “Design and synthesis of alpha-ketoamides as cathepsin S inhibitors with potential applications against tumor invasion and angiogenesis” (J Med Chem, 2010)
